Bioassay records from PubChem BioAssay.
Most compounds without a hit are left out; they make up all but 2.4% or so of the library.
HGIII-sPLA2 inh – Blocks human group III sPLA2 activity; Q9NZ20; QFRET BODIPY PC-A2 liposome hydrolysis, fluorescence; inhibition, % at 12.2 µM; 370,000 tested, 0.56% active;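 active = inhibition above mean plus 3 SD of compounds lying within the high and low control bounds, cut at about 19% in these data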
Target sequence (Q9NZ20 whole entry, looked up): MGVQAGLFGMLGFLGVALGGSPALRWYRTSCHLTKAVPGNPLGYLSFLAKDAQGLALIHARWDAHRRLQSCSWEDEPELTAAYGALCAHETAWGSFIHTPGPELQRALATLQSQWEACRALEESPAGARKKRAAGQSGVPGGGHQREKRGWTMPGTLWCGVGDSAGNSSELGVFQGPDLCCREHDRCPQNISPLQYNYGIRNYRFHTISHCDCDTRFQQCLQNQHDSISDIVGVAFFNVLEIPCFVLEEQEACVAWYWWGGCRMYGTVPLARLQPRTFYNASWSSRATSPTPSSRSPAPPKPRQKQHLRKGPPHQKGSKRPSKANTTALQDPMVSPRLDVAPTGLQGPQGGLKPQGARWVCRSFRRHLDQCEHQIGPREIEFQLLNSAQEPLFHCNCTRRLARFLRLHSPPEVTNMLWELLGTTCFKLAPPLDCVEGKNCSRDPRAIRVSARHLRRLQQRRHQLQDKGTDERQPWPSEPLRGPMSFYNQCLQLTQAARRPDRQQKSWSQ
IMP-1 inh-1 – inhibitors of Pseudomonas aeruginosa IMP-1 metallo-beta-lactamase; 290,000 tested, 0.45% active; inhibition, % at 5.6 µM; purified IMP-1, nitrocefin hydrolysis, epi-absorbance fluorescence;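 active = inhibition above the mean plus 3 SD of all compounds in the same screening run, cut at about 4.5% in these data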
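Material – recombinant IMP-1 enzyme, purified · Amount – IMP-1 0.2 nM before substrate addition · Medium – HEPES buffer pH 7.1 with ZnSO4 and Brij 35 · Timing – 25 °C, 15 min preincubation, 25 min reaction · Measured by – plate fluorescence quenching by hydrolysis product, ex 480/em 530 nm · Read-out – percent enzyme inhibition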
PfM18AAP inh – PfM18AAP enzyme inhibition | recombinant PfM18AAP, H-Glu-NHMec fluorogenic cleavage | inhibition, % at 7.35 µM | 290,000 tested, 1.2% active;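 active = inhibition above the campaign mean inhibition over all tested compounds plus 3 SD, cut at about 28% in these data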
VIM-2 inh – inhibitors of Pseudomonas aeruginosa VIM-2 metallo-beta-lactamase; purified VIM-2, nitrocefin hydrolysis, epi-absorbance fluorescence; inhibition, % at 5.6 µM; 290,000 tested, 0.89% active; AID 1527;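 active = inhibition above the mean of all tested compounds plus 3 SD, cutoff set per screening run, cut at about 7.5% in these data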;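 note: red hydrolysis product quenches plate fluorescence so inhibitors raise well fluorescence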
IMP-1 inh-2 – selectivity counter-screen for VIM-2 inhibitors: IMP-1 metallo-beta-lactamase inhibitors; purified IMP-1, nitrocefin hydrolysis, epi-absorbance fluorescence; shares compounds with VIM-2 inh; AID 1856; inhibition, % at 5.6 µM; 1,300 tested, under 10 active; call rule not given here
VIM-2 FRET ctr – counter-screen for VIM-2 inhibitors: epi-absorbance artifacts via FRET; 1,300 tested, 23% active; shares compounds with VIM-2 inh; inhibition, % at 5.6 µM; purified VIM-2, CCF2 FRET substrate hydrolysis;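 active = inhibition above the mean of all tested compounds plus 3 SD, cut at about 19% in these data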
TEM-1 counter – blocks E. coli TEM-1 beta-lactamase in VIM-2 selectivity screen; shares compounds with VIM-2 inh; Purified TEM-1, nitrocefin hydrolysis, epi-absorbance fluorescence; inhibition, % at 5.6 µM; 1,300 tested, 3% active;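 active = inhibition above that campaign's mean inhibition plus 3 SD, cut at about 0.46% in these data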
Target sequence (P62593 whole entry, looked up): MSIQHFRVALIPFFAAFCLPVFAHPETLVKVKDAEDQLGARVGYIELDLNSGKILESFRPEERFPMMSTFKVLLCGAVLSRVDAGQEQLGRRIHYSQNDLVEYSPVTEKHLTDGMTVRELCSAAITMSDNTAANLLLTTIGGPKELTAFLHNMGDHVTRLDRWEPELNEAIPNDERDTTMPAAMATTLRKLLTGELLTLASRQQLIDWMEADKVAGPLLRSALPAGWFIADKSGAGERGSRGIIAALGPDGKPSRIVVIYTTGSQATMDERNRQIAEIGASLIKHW
VIM-2 inh conf – confirmation of P. aeruginosa VIM-2 metallo-beta-lactamase inhibitors | 1,300 tested, 96% active | purified VIM-2, nitrocefin hydrolysis, epi-absorbance | AID 2187 | inhibition, % at 5.6 µM | shares compounds with VIM-2 inh;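 active = inhibition of the VIM-2 beta-lactamase enzyme above about 11% from the earlier first-round screen, limit read from the data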
Of the large screens only hits and unclear results are named; the others gave an inactive call (follow-up assays come after a bar, where shown).

COc1ccc(-c2ccc(CNCc3ccccn3)o2)cc1Cl	VIM-2 inh 55.5 (no result: HGIII-sPLA2 inh) | IMP-1 inh-2 inactive | VIM-2 FRET ctr inactive | TEM-1 counter inactive | VIM-2 inh conf 67.3
Cc1ccc2cccc(NC3OC(=O)c4ccccc43)c2n1 (stereo not given)	PfM18AAP inh 28.5, VIM-2 inh 13.9 | IMP-1 inh-2 inactive | VIM-2 FRET ctr inactive | TEM-1 counter inactive | VIM-2 inh conf inactive
Cc1ccc2oc(=O)c3cc(C(=O)NCCCN4CCN(C)CC4)sc3c2c1	VIM-2 inh 13.4 | IMP-1 inh-2 inactive | VIM-2 FRET ctr inactive | TEM-1 counter inactive | VIM-2 inh conf 19.8
CCOP(=O)(O)c1ccccc1OCCOCCOc1ccccc1P(=O)(O)OCC	none
CC(Oc1ccc2c(-c3ccccc3)cc(=O)oc2c1)C(=O)NCCCN1CCOCC1 (stereo not given)	none
COc1ccccc1NC(=O)COC(=O)c1ccc2c(c1)OCCO2	none (no result: IMP-1 inh-1, PfM18AAP inh, VIM-2 inh)
c1ccc(-c2nnc3n2N=C(c2ccc4ccccc4c2)CS3)nc1	none (no result: IMP-1 inh-1, PfM18AAP inh, VIM-2 inh)
Clc1ccc(-c2ccc(CNCc3ccccn3)o2)cc1	VIM-2 inh 24.2 | IMP-1 inh-2 inactive | VIM-2 FRET ctr inactive | TEM-1 counter inactive | VIM-2 inh conf 42.3
CN1CCN(CCCNC(=O)c2cc3c(=O)n(C)c4ccccc4c3s2)CC1	VIM-2 inh 21.4 | IMP-1 inh-2 inactive | VIM-2 FRET ctr inactive | TEM-1 counter inactive | VIM-2 inh conf 29.1
CCn1c(SCC(=O)Nc2ccc(C(C)C)cc2)nnc1-c1ccc(C(C)(C)C)cc1	none (no result: IMP-1 inh-1, PfM18AAP inh, VIM-2 inh)
CC(=O)c1cccc(NC(=O)CSc2nnc(-c3ccncc3)o2)c1	none (no result: IMP-1 inh-1, PfM18AAP inh, VIM-2 inh)
CCCC/C=C1/[C@@H](c2ccc(Cl)cc2)N(Cc2ccc3c(c2)OCO3)C2=N[C@@H](c3ccccc3)CC(=O)N21	none (no result: IMP-1 inh-1, PfM18AAP inh, VIM-2 inh)
O=C(O)c1ccccc1C(=O)c1ccc(Oc2ccccc2)cc1	VIM-2 inh 21.8 | IMP-1 inh-2 inactive | VIM-2 FRET ctr 44.0 | TEM-1 counter inactive | VIM-2 inh conf 24.4
c1ccc(CNc2nc(-c3ccccn3)nc3ccccc23)cc1	VIM-2 inh 18.9 | IMP-1 inh-2 inactive | VIM-2 FRET ctr inactive | TEM-1 counter inactive | VIM-2 inh conf 25.5
COC(=O)[C@]12CCCCC=C1N(Cc1ccc(OC)cc1)C(=O)[C@@H]2CC(=O)NCc1ccc(C)o1	none (no result: IMP-1 inh-1, PfM18AAP inh, VIM-2 inh)
CC(=O)N1CCc2[nH]c3ccc(C)cc3c2C1	none
CCOC(=O)c1cn(CC(=O)Nc2cccc(F)c2)nn1	none
COc1ccc(/C=N/NC(=S)Nc2cccc(C(=O)O)c2)cc1OC	VIM-2 inh 12.7 | IMP-1 inh-2 inactive | VIM-2 FRET ctr inactive | TEM-1 counter inactive | VIM-2 inh conf inactive
Cc1ccc(C2=NN(C(=O)C3CCCO3)C(c3ccco3)C2)cc1 (stereo not given)	VIM-2 inh 14.2 | IMP-1 inh-2 inactive | VIM-2 FRET ctr 27.2 | TEM-1 counter inactive | VIM-2 inh conf 17.1
CCCc1cc(=O)oc2c(CN3CCCC3)c(O)ccc12	none
C[C@@H]1CN(c2ccc(N3CCNC[C@@H]3C)cc2C#N)C[C@H](C)O1	none (no result: IMP-1 inh-1, PfM18AAP inh, VIM-2 inh)
O=S1(=O)c2ccc(N3CCCC3)cc2Oc2ccccc2CN1Cc1cn(Cc2cccc(C(F)(F)F)c2)nn1	none (no result: IMP-1 inh-1, PfM18AAP inh, VIM-2 inh)
O=C(Nc1ccccc1Cl)N1CCN(c2ccc3nnc(-c4ccccc4)n3n2)CC1	VIM-2 inh 15.7 (no result: HGIII-sPLA2 inh) | IMP-1 inh-2 inactive | VIM-2 FRET ctr inactive | TEM-1 counter inactive | VIM-2 inh conf 24.2
O=C(NCCCN1CCCCCC1)c1cc2c(=O)oc3ccccc3c2s1	VIM-2 inh 15.6 | IMP-1 inh-2 inactive | VIM-2 FRET ctr inactive | TEM-1 counter inactive | VIM-2 inh conf 24.6
O=C(c1ccc(Br)o1)N1N=C(c2ccc(Cl)cc2)CC1c1ccco1 (stereo not given)	VIM-2 inh 12.3 | IMP-1 inh-2 inactive | VIM-2 FRET ctr 30.1 | TEM-1 counter inactive | VIM-2 inh conf 18.5
Cc1ccc(-c2nn3cnnc3c3ccccc23)cc1C	VIM-2 inh 23.5 | IMP-1 inh-2 inactive | VIM-2 FRET ctr inactive | TEM-1 counter 1.6 | VIM-2 inh conf 39.0
O=C(C[C@H]1C/C=C\CC[C@H](Cc2ccc(F)cc2)C(=O)OC[C@@H]2CCCN2C1=O)N[C@H](CO)Cc1ccccc1	none (no result: IMP-1 inh-1, PfM18AAP inh, VIM-2 inh)
CC(C)CCNC(=O)CSc1nc2c(c(=O)[nH]1)CCC2	none (no result: IMP-1 inh-1, PfM18AAP inh, VIM-2 inh)
CC(=O)Nc1ccc(NC(=O)CSc2nc3nc(-c4cccs4)cc(C(F)(F)F)c3c(=O)[nH]2)cc1	none
CC(C)C[C@H](NC1(C(=O)NC2CCCCC2)CCN(C(=O)OC(C)(C)C)CC1)C(=O)NCCc1c[nH]c2ccccc12	none (no result: IMP-1 inh-1, PfM18AAP inh, VIM-2 inh)
Cc1c(OC(C)C(=O)NC2CC(C)(C)NC(C)(C)C2)ccc2c3c(c(=O)oc12)CCC3 (stereo not given)	VIM-2 inh 25.8 | IMP-1 inh-2 inactive | VIM-2 FRET ctr inactive | TEM-1 counter inactive | VIM-2 inh conf 37.5
O=C(CSc1nnc(-c2ccccn2)n1Cc1ccco1)Nc1ccc(Oc2ccccc2)cc1	none (no result: IMP-1 inh-1, PfM18AAP inh, VIM-2 inh)
C=CCN1[C@H](CO)[C@H](c2ccccc2)[C@@H]1C#N	none (no result: IMP-1 inh-1, PfM18AAP inh, VIM-2 inh)
Oc1cccc(/C=N/Nc2nn3cnnc3c3ccccc23)c1	VIM-2 inh 16.2 | IMP-1 inh-2 inactive | VIM-2 FRET ctr inactive | TEM-1 counter inactive | VIM-2 inh conf 36.7
c1ccc(-c2nccc(-c3ccco3)n2)nc1	VIM-2 inh 33.6 | IMP-1 inh-2 inactive | VIM-2 FRET ctr inactive | TEM-1 counter inactive | VIM-2 inh conf 29.8
Cn1c(N)c(C(=O)c2cc(-c3ccccn3)nc3ccccc23)c(=O)[nH]c1=O	VIM-2 inh 37.9 | IMP-1 inh-2 inactive | VIM-2 FRET ctr inactive | TEM-1 counter inactive | VIM-2 inh conf 42.2
Cc1ccc2oc(=O)c3cc(C(=O)NCCCN4C(C)CCCC4C)sc3c2c1 (stereo not given)	VIM-2 inh 12.3 | IMP-1 inh-2 inactive | VIM-2 FRET ctr inactive | TEM-1 counter inactive | VIM-2 inh conf 16.5
O=C(C1CCCO1)N1N=C(c2ccc(Br)cc2)CC1c1ccco1 (stereo not given)	VIM-2 inh 18.4 | IMP-1 inh-2 inactive | VIM-2 FRET ctr 57.3 | TEM-1 counter inactive | VIM-2 inh conf 36.1
COc1ccc(-c2cc(C(F)(F)F)n3nc(C(=O)N4CCN5CCCC5C4)cc3n2)cc1OC (stereo not given)	VIM-2 inh 25.7 | IMP-1 inh-2 inactive | VIM-2 FRET ctr inactive | TEM-1 counter inactive | VIM-2 inh conf 40.0
CCCCOc1ccc(C(=O)Nc2ccc(N3CCN(C)CC3)cc2)cc1	none
CCN1CCN(CCCNC(=O)c2cc3c(=O)oc4ccc(C)cc4c3s2)CC1	VIM-2 inh 12.7 | IMP-1 inh-2 inactive | VIM-2 FRET ctr inactive | TEM-1 counter inactive | VIM-2 inh conf 18.6
O=c1oc2ccccc2c(N2CCCC2)c1[N+](=O)[O-]	none
CCCNC(=O)CSc1nc2[nH]ncc2c(=O)[nH]1	none
